Screening data: PubChem, several laboratories
PREPL inh: human PREPL enzyme inhibition; Q4J6C6; recombinant PREPL, fluorescence polarization activity-based probe; inhibition, % at 5.96 µM; 320,000 compounds, 0.68% hits; in the data active = inhibition above about 43%;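 also: 0% = enzyme with DMSO and 100% = wells lacking enzyme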
ALR inh: inhibitors of human sulfhydryl oxidase ALR; P55789; 290,000 compounds, 3.8% hits; inhibition, % (test concentration not listed); purified ALR, DTT oxidation, H2O2 HRP-luminol luminescence;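 active = mean replicate inhibition above about 79%, with every replicate also reaching it, limit read from the data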
RBBP9 inh: human RBBP9 hydrolase inhibition | inhibition, % at 7.94 µM | AID 1515 | O75884 | 220,000 compounds, 0.2% hits | recombinant RBBP9, FP-Rh probe fluorescence polarization;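 active = inhibition above the campaign mean of all tested compounds plus 3 SD, cut at about 14% in these data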;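 also: plate controls were DMSO wells with RBBP9 for no effect and wells lacking RBBP9 protein for full effect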
Target sequence (O75884 whole entry, looked up): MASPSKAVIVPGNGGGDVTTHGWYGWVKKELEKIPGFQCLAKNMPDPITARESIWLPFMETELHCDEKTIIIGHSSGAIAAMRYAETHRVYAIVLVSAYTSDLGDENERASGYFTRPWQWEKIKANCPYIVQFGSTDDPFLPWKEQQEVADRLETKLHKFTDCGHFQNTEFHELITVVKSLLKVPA
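Measured by – fluorescence polarization · Test system – RBBP9 protein · Input – 2.5 µM RBBP9 dispensing solution, before mixing · Measure – percent inhibition from mP, scaled between DMSO and no-protein wells · Benchmarks – DMSO-treated enzyme wells and wells lacking RBBP9 · Times – preincubation 30 min plus labeling 45 min at 25 °C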
SUMO HTRF inh: SUMOylation inhibition. HTRF SUMOylation assay, SAE1/SAE2 + UBC9, in vitro. inhibition, % at 35 µM. P63279. 290,000 compounds, 0.36% hits; in the data active = inhibition above about 50%, passing the limit was not always enough
Target sequence (P63279 whole entry, looked up): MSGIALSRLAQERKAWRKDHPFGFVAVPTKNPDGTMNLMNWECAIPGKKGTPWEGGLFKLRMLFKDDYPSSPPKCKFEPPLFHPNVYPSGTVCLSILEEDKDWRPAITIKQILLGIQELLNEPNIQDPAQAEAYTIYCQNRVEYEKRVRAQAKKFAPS
UBC13 inh: blocks human UBC13 polyubiquitin chain formation | P61088 | inhibition, % at 20 µM | AID 485273 | 330,000 compounds, 0.47% hits | TR-FRET; in the data active = inhibition above about 45%, passing the limit was not always enough
Target sequence (P61088 whole entry, looked up): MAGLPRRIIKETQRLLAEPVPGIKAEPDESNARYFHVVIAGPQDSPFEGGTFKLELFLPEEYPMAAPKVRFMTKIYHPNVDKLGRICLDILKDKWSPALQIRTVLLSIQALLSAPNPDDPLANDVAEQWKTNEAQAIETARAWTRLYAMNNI
Rin1-Abl PPI inh: human Rin1-Abl interaction inhibition | TR-FRET Rin1/Abl binding, biochemical | inhibition, % at 7.35 µM | 360,000 compounds, 0.4% hits; in the data active = inhibition above about 5%, passing the limit was not always enough
Numbers without * were called inactive; ? = inconclusive; · = no result shown. Shown are actives, neighbours in structure and some others; about 4.3% of the full set was active somewhere.

SMILES | PREPL inh | ALR inh | RBBP9 inh | SUMO HTRF inh | UBC13 inh | Rin1-Abl PPI inh
C=CCc1cc(/C=C/c2nc(O)c([N+](=O)[O-])c(=O)[nH]2)cc(OC)c1O | 15.8 | 82.0* | -3.1 | 13.3 | -29.2 | 1.3
CCOC(=O)Cc1csc(NC(=O)CSc2nccn2C)n1 | 11.1 | 99.1* | · | 8.9 | -4.4 | 3.3
O=C(Nc1ccc(O)cc1)c1cc(S(=O)(=O)N2CCCC2)ccc1Cl | -0.5 | 98.9* | -1.3 | 27.7 | 0.4 | -4.0
CCOC(=O)c1ccc2[nH]c(C)c(C)c2c1 | 2.2 | 97.6* | -3.2 | · | 3.0 | -1.3
COCCNC(=O)/C(C#N)=C/c1ccc(O)cc1 | 7.7 | 87.3* | -2.0 | -12.2 | -16.3 | -0.9
O=C(O)CN1C(=O)C(=O)N(Cc2ccc(Cl)cc2Cl)C1=O | -2.7 | 0.5 | · | 21.3 | 2.3 | 1.3
O=C(CCc1nnc(CCCc2ccccc2)o1)NCCN1CCOC1=O | 16.5 | -7.2 | -5.4 | 20.1 | -7.1 | -1.9
Cn1c(SCC(=O)c2ccccc2)nnc1-c1cnccn1 | 2.8 | 97.0* | -6.2 | 7.6 | -11.3 | 5.0
CC1=NN(c2ccccc2)C(=O)/C1=C/N(C)C | 9.4 | 2.0 | 4.5 | 14.0 | 1.3 | -2.7
CC(C)(C)c1ccc(-c2nc3cc(N)ccc3o2)cc1 | 3.5 | 98.8* | · | 26.7 | 15.8 | -3.9
CCN(CC)c1nc(N)c2c(N)nc(OC)cc2c1C#N | 24.0 | ? | · | · | 6.4 | -4.1
C/C(=N\Nc1nc(C)cc(-c2ccccc2)n1)c1ccccc1 | 5.8 | -1.3 | · | -2.0 | -4.8 | 1.6
C/C(=N/NC(=O)c1cc2ccccc2cc1O)C1C(=O)c2ccccc2C1=O | 33.1 | 12.5 | -1.7 | 39.2 | -16.4 | -3.6
Cc1ccc(/C=C/c2ccc(N(C)C)cc2)[n+](C)c1 | -2.7 | 98.7* | · | -9.3 | -377.1 | -27.4
COc1ccc(NC(=O)CSc2nnc(-c3ccccn3)n2Cc2ccco2)cc1OC | 1.6 | 97.2* | -6.9 | -1.7 | -3.2 | -3.1
COc1ccccc1/C=C/C=N/Nc1cccc(C(=O)O)c1 | -1.4 | 98.5* | · | 9.9 | -0.2 | -4.4
Cc1cccc(NCc2ccccc2O)c1 | -1.4 | 98.9* | -7.8 | 13.0 | 5.5 | -0.8
COc1ccc(-c2oc3c(OC)c(OC)c(OC)c(O)c3c(=O)c2OC)cc1OC | 32.4 | -6.1 | 2.3 | 7.2 | -2.9 | -1.0
COc1ccc(NC2CCCN(C(=O)c3cccnc3)C2)cc1 (stereo unspecified) | 6.1 | 96.8* | · | -5.9 | -8.4 | -2.3
c1ccc(COc2cccc(-c3cc4nc(NCc5ccc6c(c5)OCO6)ccn4n3)c2)cc1 | · | · | · | · | · | -6.3
Cc1ccc(S(=O)(=O)N/N=C/c2cc([N+](=O)[O-])ccc2O)cc1[N+](=O)[O-] | 6.2 | 28.0 | -12.6 | 15.9 | -27.7 | -2.4
COc1cc(C2C(C#N)=C(N)Oc3c2oc(CO)cc3=O)ccc1OC(C)C (stereo unspecified) | 2.2 | 84.9* | 5.8 | 20.9 | -3.2 | -2.6
Cc1cc(C(=O)NNC(=O)CCN2CCN(c3ccccc3)CC2)c2ccccc2n1 | -67.6 | 98.2* | -5.6 | 6.1 | -3.6 | -0.2
CCOC(=O)CC1CCCCN1C(=O)CCCn1nnnc1CN1CCOCC1 (stereo unspecified) | -9.2 | -0.1 | · | -7.8 | -2.4 | 4.9
O=S(=O)(NCCCSc1ccccc1)c1ccccc1F | -11.3 | · | · | -2.6 | -0.3 | -0.9
SMILES | PREPL inh | ALR inh | RBBP9 inh | SUMO HTRF inh | UBC13 inh | Rin1-Abl PPI inh
CC(=O)Nc1ccc(-c2csc(Nc3ccccn3)n2)cc1 | 6.3 | 5.6 | 1.9 | -15.8 | 20.4 | -3.5
COc1ccc(-c2csc(NC(=O)[C@H](C)N3C(=O)C4CC=CCC4C3=O)n2)cc1OC (stereo partly specified) | 5.5 | 91.4* | · | · | 1.8 | -2.6
Cc1ccc(-c2nc3ccccn3c2Nc2ccccc2)o1 | -16.5 | 98.9* | -1.9 | 29.0 | 13.8 | 0.8
CC1(C)CC2CC(C)(CN2Cc2cccc([N+](=O)[O-])c2)C1 (stereo unspecified) | · | 3.0 | · | 3.6 | -5.6 | 3.4
COc1ccc(CN2C(=O)Cc3c2nc(N)c2c(N)nc(N4CCCCC4)c(C#N)c32)cc1 | 16.3 | -1.9 | -4.6 | 29.8 | -44.5 | ·
O=C(O)Cc1ccc(O)c(O)c1 | -9.5 | 98.4* | · | 0.8 | -10.2 | -0.1
CCOC(=O)C(=NCCCN1CCOCC1)NNc1cccc(C(F)(F)F)c1 | 9.0 | 98.3* | 0.7 | -28.9 | 7.1 | 4.9
CCN(CC)S(=O)(=O)c1ccc(NC(=O)c2c(-c3ccccc3)noc2C)cc1 | 0.5 | 93.2* | -8.7 | -7.0 | -0.5 | 5.2
c1ccc(-c2ccc(-c3nccc4ccccc34)[nH]2)cc1 | · | · | -20.5 | 10.1 | · | ·
CCN1CCCC1CNC(=O)c1ccc2c(c1)NC(=O)/C(=C\c1ccccc1Cl)S2 (stereo unspecified) | · | · | · | · | · | -1.7
CCOc1cc(/C=C2/C(=O)N(c3ccccc3)N=C2C)ccc1OC(=O)c1cccs1 | 54.1* | -3.9 | -7.4 | 32.2 | -66.7 | 11.9*
COC(=O)c1c(NC(=O)COc2ccc(Cl)cc2)sc2c1CC(C)(C)NC2(C)C | 15.5 | -18.0 | · | -2.2 | 43.0 | 1.5
Cc1csc(NC(=O)CSc2nc(C)nc3c2c(=O)n(C)c(=O)n3C)n1 | -2.8 | 98.4* | · | -2.3 | 7.5 | -5.5
COc1ccc(Cc2nnc(NS(=O)(=O)c3ccc([N+](=O)[O-])cc3)s2)cc1 | 3.6 | -10.6 | · | 3.7 | -4.1 | 4.1
COc1ccc(-c2oc3cc(OC)c(O)c(OC)c3c(=O)c2OC)cc1O | 16.4 | 100.0* | -0.1 | 3.3 | 11.3 | -3.0
O=C(NCCc1ccccc1)C1CCCN1C(=O)Nc1ccc(Cl)cc1 (stereo unspecified) | -1.6 | -7.1 | · | 2.0 | -6.0 | 1.8
CCOC(=O)Cc1csc(NC(=O)CCC(=O)O)n1 | 8.5 | -3.5 | -5.2 | 29.4 | -3.8 | -0.9
CC1=CC(=C(C#N)c2nc3ccccc3s2)C=C(C)N1CC1CCCO1 (stereo unspecified) | 13.6 | 95.3* | -6.5 | 18.5 | -7.6 | -1.4
O=c1[nH]c2ccccc2nc1NCc1ccccc1 | 3.4 | · | · | 7.7 | 0.3 | -0.8
COc1cc(/C=N/N2C(C)CCCC2C)cc(Br)c1O (stereo unspecified) | 3.5 | 99.3* | 1.5 | -6.7 | -6.0 | -1.7
CC(C)NC(=O)Nc1ccc2c(c1)C(=O)N([C@H](C)CO)C[C@H](C)[C@@H](CN(C)C(=O)Nc1ccc(C(F)(F)F)cc1)O2 | 27.2 | -2.1 | · | · | 1.3 | -0.2
Cc1[nH]c2ccccc2c1CCO | 1.4 | -15.2 | -0.3 | -1.0 | -0.7 | -1.6
O=C(O)c1cccc(N/N=C/c2cc(Br)cc(Br)c2O)c1 | 20.4 | 98.4* | 1.1 | 15.7 | 6.8 | -3.7
CCOC(=O)Cn1c(COc2ccccc2OC)[n+](C)c2ccccc21 | -7.0 | -0.3 | · | · | 4.7 | -3.0
CCc1ccccc1Nc1nc(N)nc(CSCC(=O)c2cc(C)n(C)c2C)n1 | 7.6 | 97.7* | -6.0 | -5.1 | 4.0 | -0.9
NC1=C(O)C(=O)C(c2ccccc2)O1 (stereo unspecified) | 7.0 | -14.3 | -7.2 | 29.8 | 1.3 | 6.2
O=c1c(C(c2ccc(Cl)cc2)c2c(O)nc3n(c2=O)CCCS3)c(O)nc2n1CCCS2 | 2.9 | 4.5 | -6.2 | 4.7 | -4.0 | 0.8
COc1ccc(-c2nnc(SCC(=O)NC3CC3)o2)cc1 | -0.4 | -3.6 | · | · | 8.5 | 2.5
